This is an account of results in ChEMBL document CHEMBL2040828 (J Med Chem, 2012).

Active and inactive are the calls of the source. No cut-off for these calls is given here.

Data set [1] in a line: Irreversible inhibition of hepatitis C virus NS5B polymerase. Set-up: species or system Hepacivirus hominis.
For another data set, the system named is Hepatitis C virus. Briefly: Antiviral activity against HCV by cell based replicon assay. Format: functional, organism-based, Hepacivirus hominis.
Data set [2] in a line: AUC in rat at 10 mg/kg, po. Format: ADME, organism-based. Further details: dose 10 mg/kg, route oral. To be noted: plasma. The method, boiled down:
(§1)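 Single-dose pharmacokinetics: rats were dosed at 10 mg/kg, and monkeys and dogs at 3 mg/kg. Oral AUC, clearance, half-life and bioavailability were determined. All doses were given in 0.4% MC vehicle.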

Data set [3] in a line: Oral bioavailability in rat at 10 mg/kg. Format: ADME, organism-based. The settings on record: in vivo. The procedure, abridged: as §1
Data set [4] can be described thus: Half life in rat at 10 mg/kg, iv. Format: ADME, organism-based. Further details: dose 10 mg/kg, route intravenous. To be noted: in vivo. The method, boiled down: as §1
Data set [5] is described as follows: Clearance in rat at 10 mg/kg. Format: ADME, organism-based. Set-up: dose 10 mg/kg. To be noted: in vivo. The method, boiled down:
as §1

A short description of data set [6]: Drug level in rat liver at 10 mg/kg, iv after 6 hrs. Format: ADME, organism-based. Further details: dose 10 mg/kg, route intravenous. The settings on record: read-out: Drug uptake.
Data set [7] in a line: AUC in monkey at 3 mg/kg, po. Set-up: dose 3 mg/kg, route oral. To be noted: rhesus monkey, plasma. Format: ADME, organism-based, Macaca mulatta. The procedure, abridged: as §1
Data set [8] can be described thus: Oral bioavailability in monkey at 3 mg/kg. The settings on record: rhesus monkey, in vivo. Format: ADME, organism-based, Macaca mulatta. The procedure, abridged:
as §1

Data set [9] in a line: Half life in monkey at 3 mg/kg, iv. The settings on record: rhesus monkey, in vivo. Format: ADME, organism-based, Macaca mulatta. Further details: dose 3 mg/kg, route intravenous. The method, boiled down:
as §1

Data set [10] in a line: Clearance in monkey at 3 mg/kg. Format: ADME, organism-based, Macaca mulatta. Further details: dose 3 mg/kg. The settings on record: rhesus monkey, in vivo. The method, boiled down: as §1
A short description of data set [11]: AUC in dog at 3 mg/kg, po. Format: ADME, organism-based, Canis lupus familiaris. Set-up: dose 3 mg/kg, route oral. To be noted: plasma. The method, boiled down:
as §1

A short description of data set [12]: Oral bioavailability in dog at 3 mg/kg. Format: ADME, organism-based, Canis lupus familiaris. The settings on record: in vivo. The method, boiled down:
as §1

The nature of data set [13]: Half life in dog at 3 mg/kg, iv. Format: ADME, organism-based, Canis lupus familiaris. Set-up: dose 3 mg/kg, route intravenous. The settings on record: in vivo. The method, boiled down:
as §1

Data set [14] can be described thus: Clearance in dog at 3 mg/kg. Format: ADME, organism-based, Canis lupus familiaris. The settings on record: in vivo. Further details: dose 3 mg/kg. The procedure, abridged:
as §1

The subject of data set [15] is Plasma. Briefly: Metabolic stability in rat plasma up to 3 hrs. Format: ADME, cell-free.
The test system of data set [16] is Plasma. Briefly: Metabolic stability in monkey plasma up to 3 hrs. Format: ADME, cell-free, Macaca mulatta. The settings on record: rhesus monkey.
For data set [17], the system named is Plasma. Briefly: Metabolic stability in dog plasma up to 3 hrs. Format: ADME, cell-free, Canis lupus familiaris.
Data set [18] relates to Plasma. Briefly: Metabolic stability in human plasma up to 3 hrs. Format: ADME, cell-free.
For another data set, the target named is Cytochrome P450 2D6 (Homo sapiens, UniProt P10635). Briefly: Inhibition of CYP2D6 up to 30 uM. Format: ADME.
In a further data set the target is Cytochrome P450 3A4 (Homo sapiens, UniProt P08684). Briefly: Inhibition of CYP3A4 up to 30 uM. Format: ADME.
In a further data set the target is Cytochrome P450 2C9 (Homo sapiens, UniProt P11712). Briefly: Inhibition of CYP2C9 up to 30 uM. Format: ADME.
A short description of data set [19]: Induction of cytochrome P450 activity at 10 uM. Format: ADME.
The next data set addresses T1, Lupus La protein (Homo sapiens, UniProt P05455).
T1 sequence (P05455 whole entry): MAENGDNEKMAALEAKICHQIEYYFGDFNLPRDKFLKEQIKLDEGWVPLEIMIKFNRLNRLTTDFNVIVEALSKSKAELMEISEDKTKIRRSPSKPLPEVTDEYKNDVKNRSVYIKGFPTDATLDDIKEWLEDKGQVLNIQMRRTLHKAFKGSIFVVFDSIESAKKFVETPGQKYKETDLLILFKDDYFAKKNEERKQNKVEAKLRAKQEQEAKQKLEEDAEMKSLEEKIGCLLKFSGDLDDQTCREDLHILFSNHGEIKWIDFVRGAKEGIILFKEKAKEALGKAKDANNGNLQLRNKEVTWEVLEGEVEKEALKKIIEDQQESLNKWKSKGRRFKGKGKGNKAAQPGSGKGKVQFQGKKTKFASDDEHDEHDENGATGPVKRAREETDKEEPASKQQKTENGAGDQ
Briefly: Binding affinity to human La antigen by NMR based ALARM assay. Format: ADME. The method, boiled down: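 NMR-based ALARM assay. The compound was incubated with human La antigen, and NMR was used to monitor reaction with the antigen's reactive thiols.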

For data set [20], the system named is Salmonella typhimurium. Briefly: Mutagenic activity in Salmonella typhimurium by mini-AMES test in presence of S9 fraction. Format: toxicity, organism-based. The settings on record: salmonella enterica subsp. enterica serovar typhimurium.
Data set [21] deals with Salmonella typhimurium. Briefly: Mutagenic activity in Salmonella typhimurium by mini-AMES test in absence of S9 fraction. Format: toxicity, organism-based. The settings on record: salmonella enterica subsp. enterica serovar typhimurium.
Data set [22] is described as follows: Mutagenic activity in micronuclei assessed as induction of chromosomal damage.
A further data set concerns Hepacivirus hominis. Briefly: Binding affinity to hepatitis C virus NS5B polymerase assessed as covalent bonding with cysteine-366 residue by mass spectroscopy analysis.

Cytochrome P450 2D6, sequence (P10635 whole entry): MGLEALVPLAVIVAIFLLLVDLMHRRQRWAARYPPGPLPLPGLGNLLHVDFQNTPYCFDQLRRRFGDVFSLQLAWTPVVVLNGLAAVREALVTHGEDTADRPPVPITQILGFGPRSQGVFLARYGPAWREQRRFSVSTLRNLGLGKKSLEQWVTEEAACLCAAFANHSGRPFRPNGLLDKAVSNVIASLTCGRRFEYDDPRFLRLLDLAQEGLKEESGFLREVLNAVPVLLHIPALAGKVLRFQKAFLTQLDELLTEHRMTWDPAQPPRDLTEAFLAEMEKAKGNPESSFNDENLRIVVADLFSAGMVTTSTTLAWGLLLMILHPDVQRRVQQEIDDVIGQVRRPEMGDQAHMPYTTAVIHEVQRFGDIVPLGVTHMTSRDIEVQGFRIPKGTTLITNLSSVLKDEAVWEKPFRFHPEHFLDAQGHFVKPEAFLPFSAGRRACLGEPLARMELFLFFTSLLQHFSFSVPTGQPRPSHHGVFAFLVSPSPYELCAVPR
Cytochrome P450 2C9, sequence (P11712 whole entry): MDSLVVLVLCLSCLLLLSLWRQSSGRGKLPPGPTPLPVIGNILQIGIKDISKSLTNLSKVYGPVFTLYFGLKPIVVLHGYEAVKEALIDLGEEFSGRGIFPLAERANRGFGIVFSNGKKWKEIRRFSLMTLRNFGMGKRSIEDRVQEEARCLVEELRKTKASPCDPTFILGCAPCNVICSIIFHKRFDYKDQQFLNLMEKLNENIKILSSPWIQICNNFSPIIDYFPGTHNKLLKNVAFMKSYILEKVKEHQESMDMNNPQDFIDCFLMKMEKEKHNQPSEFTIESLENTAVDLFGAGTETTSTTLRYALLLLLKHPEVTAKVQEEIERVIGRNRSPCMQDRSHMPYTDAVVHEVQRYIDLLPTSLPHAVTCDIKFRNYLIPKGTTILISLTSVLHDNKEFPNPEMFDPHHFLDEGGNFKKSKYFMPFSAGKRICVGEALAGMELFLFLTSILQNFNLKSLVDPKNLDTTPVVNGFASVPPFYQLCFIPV
Cytochrome P450 3A4, sequence (P08684 whole entry): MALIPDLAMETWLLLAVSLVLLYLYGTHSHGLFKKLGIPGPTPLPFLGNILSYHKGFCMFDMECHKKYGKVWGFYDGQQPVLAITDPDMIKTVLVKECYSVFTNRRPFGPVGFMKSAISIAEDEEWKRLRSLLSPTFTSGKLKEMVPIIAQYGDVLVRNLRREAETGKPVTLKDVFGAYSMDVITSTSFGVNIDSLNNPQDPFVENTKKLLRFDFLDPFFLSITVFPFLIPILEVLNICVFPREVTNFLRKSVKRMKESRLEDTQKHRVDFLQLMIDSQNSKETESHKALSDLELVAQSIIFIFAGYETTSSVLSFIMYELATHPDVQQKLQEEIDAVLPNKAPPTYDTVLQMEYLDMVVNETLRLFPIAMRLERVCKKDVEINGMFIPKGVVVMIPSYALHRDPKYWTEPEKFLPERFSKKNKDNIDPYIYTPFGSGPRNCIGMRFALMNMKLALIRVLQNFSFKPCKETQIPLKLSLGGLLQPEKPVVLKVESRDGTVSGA

Turning to `Cc1ccc2c(c1)c(-c1ccc[nH]c1=O)c(C(=O)NS(=O)(=O)C1CC1)n2Cc1cccc(C)c1F`, it took 4 nM to reach half-maximal inhibition in data set [1] (IC50). In addition, the EC50 in the data set with Hepatitis C virus was found to be 380 nM.

In turn, `Cc1ccc2c(c1)c(-c1ccc[nH]c1=O)c(C(=O)NS(=O)(=O)N(C)C)n2Cc1cc([N+](=O)[O-])ccc1F` yielded an IC50 in data set [1] of 5 nM. The concentration for a half-maximal effect (EC50) in the data set with Hepatitis C virus amounted to 0.5 nM.

As to `Cc1ccc2c(c1)c(-c1ccc[nH]c1=O)c(C(=O)NS(=O)(=O)C1CC1)n2Cc1c(F)c(F)cc(S(C)(=O)=O)c1F`, in data set [1], the IC50 came out at 14 nM. Moreover, in the data set with Hepatitis C virus, the 50% effective concentration (EC50) amounted to 270 nM.

The molecule `Cc1ccc2c(c1)c(-c1ccc(C)[nH]c1=O)c(C(=O)NS(=O)(=O)C1CC1)n2Cc1cc([N+](=O)[O-])ccc1F` gave an IC50 in data set [1] of 12 nM. For the same molecule, the EC50 with Hepatitis C virus was 9 nM.

Consider `CC(C)(C)c1ccc2c(c1)c(-c1ccc[nH]c1=O)c(C(=O)NS(=O)(=O)C1CC1)n2Cc1cc([N+](=O)[O-])ccc1F`, for which the IC50 in data set [1] is 6 nM. Besides, the concentration for a half-maximal effect (EC50) with Hepatitis C virus was 10 nM.

In the case of `CCc1ccc2c(c1)c(-c1ccc[nH]c1=O)c(C(=O)O)n2Cc1cc([N+](=O)[O-])ccc1F`, the IC50 in [1] was 5 nM. Moreover, in the data set on Hepatitis C virus, the EC50 was found to be 1 nM. For the same molecule, the area under the curve (AUC) amounted to 18 µM·h in data set [2], 3.4 µM·h in [7] and 11 µM·h in [11]. In addition, the figures for the bioavailability in [3], in data set [8] and in data set [12] were 37%, 30% and 95%, respectively. For the same molecule, the half-life in data set [4] was 8.2 h; in data set [9], 1.3 h; in data set [13], 1.2 h. The clearance in [5] was found to be 8 mL/min/kg; in data set [10], 10 mL/min/kg; in data set [14], 10 mL/min/kg. The concentration at 6 h in [6] stood at 460 nM. Also, the Stability result with Plasma [15], in the data set on Plasma [16], with Plasma [17] and with Plasma [18] was “Stable” in each case. Further, the “inhibition (INH)” value against Cytochrome P450 2D6, on Cytochrome P450 3A4 and on Cytochrome P450 2C9 was “Not Active” each time. For the same molecule, the Activity result in data set [19] is “Not Active”; at Lupus La protein it was “Not Active”; in the data set with Salmonella typhimurium [20], “Non-toxic”; in the data set with Salmonella typhimurium [21], “Non-toxic”; in data set [22] it was “Non-toxic”.

On to `Cc1ccc2c(c1)c(-c1ccc[nH]c1=O)c(C(=O)NS(=O)(=O)C1CC1)n2Cc1ccccc1F`, for which, in [1], the IC50 is 5 nM. Moreover, the EC50 with Hepatitis C virus turned out to be 50 nM.

On to `Cc1ccc2c(c1)c(-c1ccc[nH]c1=O)c(C(=O)N[S+]([O-])C(C)C)n2Cc1cc([N+](=O)[O-])ccc1F` (configuration not stated), for which it took 7 nM to reach half-maximal inhibition in [1] (IC50). Also, the concentration for a half-maximal effect (EC50) in the data set on Hepatitis C virus worked out at 2 nM.

For `Cc1ccc2c(c1)c(-c1ccc[nH]c1=O)c(C(=O)NS(=O)(=O)C1CC1)n2Cc1cc([S+]([O-])C(F)(F)F)ccc1Cl` (configuration not stated), the half-inhibitory concentration (IC50) in [1] is 14 nM. In the data set on Hepatitis C virus, the EC50 was found to be 3400 nM.

In turn, `CCc1ccc2c(c1)c(-c1ccc[nH]c1=O)c(C(=O)NS(=O)(=O)C1CC1)n2Cc1cc([N+](=O)[O-])ccc1F` showed an IC50 in data set [1] of 4 nM. In the data set on Hepatitis C virus, this molecule came in with a half-maximal effective concentration (EC50) of 1 nM. In addition, the area under the curve (AUC) in data set [2] came out at 0.17 µM·h. Also, the Activity entry was “Not Active” at Lupus La protein, “Non-toxic” in the data set on Salmonella typhimurium [20], “Non-toxic” with Salmonella typhimurium [21] and “Non-toxic” in [22].

Take `Cc1ccc2c(c1)c(-c1ccc(C)[nH]c1=O)c(C(=O)NS(C)(=O)=O)n2Cc1cc([N+](=O)[O-])ccc1F`: the IC50 in data set [1] came to 6 nM. The molecule also returned an EC50 with Hepatitis C virus of 8 nM.

Turning to `Cc1ccc2c(c1)c(-c1ccc[nH]c1=O)c(C(=O)NS(=O)(=O)C1CC1)n2Cc1cc(S(=O)(=O)C(F)(F)F)ccc1Cl`, half-maximal inhibition in [1] (IC50) was put at 46 nM. For the same molecule, the midpoint of the response in the data set with Hepatitis C virus, the EC50, lay at 900 nM.

With `Cc1ccc2c(c1)c(-c1ccc[nH]c1=O)c(C(=O)NS(=O)(=O)C1CC1)n2Cc1cc(S(N)(=O)=O)ccc1F`, in data set [1], half-maximal inhibition (IC50) required 5 nM. In the data set with Hepatitis C virus, this molecule showed an EC50 of 550 nM.

`Cc1ccc2c(c1)c(-c1ccc[nH]c1=O)c(C(=O)NS(C)(=O)=O)n2Cc1cc([N+](=O)[O-])ccc1F` gave a 50% inhibitory concentration (IC50) in data set [1] of 6 nM. The concentration giving a half-maximal response (EC50) in the data set on Hepatitis C virus amounted to 1 nM. In data set [2], the exposure (AUC) was 0.19 µM·h. In the data set on Hepacivirus hominis, the outcome was Active.

In data set [1], `Cc1ccc2c(c1)c(-c1ccc[nH]c1=O)c(C(=O)NS(=O)(=O)C1CC1)n2Cc1cc(C#N)ccc1F` yielded an IC50 of 9 nM. This molecule also came in with a concentration giving a half-maximal response (EC50) in the data set on Hepatitis C virus of 220 nM.

In data set [1], `Cc1ccc2c(c1)c(-c1ccc[nH]c1=O)c(C(=O)NS(=O)(=O)C1CC1)n2Cc1cc(S(C)(=O)=O)ccc1F` showed an IC50 of 6 nM. In addition, in the data set on Hepatitis C virus, the EC50 is 580 nM.

Turning to `Cc1ccc2c(c1)c(-c1ccc[nH]c1=O)c(C(=O)NS(=O)(=O)C1CC1)n2Cc1cc(F)ccc1F`, the IC50 in [1] was 6 nM.

The molecule `Cc1ccc2c(c1)c(-c1ccc(C)[nH]c1=O)c(C(=O)O)n2Cc1cc([N+](=O)[O-])ccc1F` came in with an IC50 in [1] of 13 nM. Also, the EC50 with Hepatitis C virus came out at 30 nM.
